This is an account of results in ChEMBL document CHEMBL2331240, “Focused library development of 2-phenylacrylamides as broad spectrum cytotoxic agents” (2013).

A short description of experiment [1]: Cytotoxicity against human MIA cells assessed as growth inhibition at 100 uM measured after 72 hrs by MTT assay. In kind it is functional. To be noted: read-out: GI. On the technique in general: Tetrazolium assays rely on reduction of a dye to a coloured formazan, in cell work by metabolically active cells.
Experiment [2] can be described thus: Cytotoxicity against human SJ-G2 cells assessed as growth inhibition at 100 uM measured after 72 hrs by MTT assay. Format: functional. To be noted: SJ-G2, 72 h, read-out: GI.
The subject of experiment [3] is DU-145. Description: Cytotoxicity against human DU145 cells assessed as growth inhibition at 100 uM measured after 72 hrs by MTT assay. Conditions: DU-145, 72 h, read-out: GI. Format: functional.
Experiment [4] is described as follows: Cytotoxicity against human BE(2)-C cells assessed as growth inhibition at 100 uM measured after 72 hrs by MTT assay. In kind it is functional. To be noted: read-out: GI.
Experiment [5] deals with A-431. The experiment in a line: Cytotoxicity against human A431 cells assessed as growth inhibition at 100 uM measured after 72 hrs by MTT assay. To be noted: A-431, 72 h, read-out: GI. Format: functional.
Experiment [6] has as its system A2780. Description: Cytotoxicity against human A2780 cells assessed as growth inhibition at 100 uM measured after 72 hrs by MTT assay. To be noted: A2780, 72 h, read-out: GI. Format: functional.
Experiment [7] is described as follows: Cytotoxicity against human H460 cells assessed as growth inhibition at 100 uM measured after 72 hrs by MTT assay. Format: functional. Conditions: NCI-H460, 72 h, read-out: GI.
In experiment [8] the test system is SW480. The experiment in a line: Cytotoxicity against human SW480 cells assessed as growth inhibition at 100 uM measured after 72 hrs by MTT assay. Format: functional. To be noted: SW480, 72 h, read-out: GI.
Experiment [9] concerns MCF7. Description: Cytotoxicity against human MCF7 cells assessed as growth inhibition at 100 uM measured after 72 hrs by MTT assay. To be noted: MCF7, 72 h, read-out: GI. Format: functional.
For experiment [10], the system named is HT-29. The experiment in a line: Cytotoxicity against human HT-29 cells assessed as growth inhibition at 100 uM measured after 72 hrs by MTT assay. In kind it is functional. Conditions: HT-29, 72 h, read-out: GI.
The nature of experiment [11]: Cytotoxicity against human SJ-G2 cells assessed as growth inhibition measured after 72 hrs by MTT assay. Format: functional. Conditions: SJ-G2, 72 h. An outline of the steps:
(§1)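 Cells in log phase were seeded in duplicate at 2500–4000 cells/well in supplemented DMEM (37 °C, 5% CO2). Drug from a 40 mM DMSO stock was added on day 0, 24 h post-plating. Read-out was MTT absorbance at 540 nm after 72 h.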

Experiment [12] can be described thus: Cytotoxicity against human MIA cells assessed as growth inhibition measured after 72 hrs by MTT assay. In kind it is functional. The gist of the method:
as §1

For experiment [13], the system named is DU-145. The experiment in a line: Cytotoxicity against human DU145 cells assessed as growth inhibition measured after 72 hrs by MTT assay. In kind it is functional. To be noted: DU-145, 72 h. An outline of the steps: as §1
Experiment [14] in a line: Cytotoxicity against human BE(2)-C cells assessed as growth inhibition measured after 72 hrs by MTT assay. In kind it is functional. An outline of the steps:
as §1

The nature of experiment [15]: Cytotoxicity against human H460 cells assessed as growth inhibition measured after 72 hrs by MTT assay. Format: functional. Conditions: NCI-H460, 72 h. The gist of the method:
as §1

Experiment [16] concerns A-431. The experiment in a line: Cytotoxicity against human A431 cells assessed as growth inhibition measured after 72 hrs by MTT assay. To be noted: A-431, 72 h. In kind it is functional. An outline of the steps: as §1
In experiment [17] the test system is MCF7. The experiment in a line: Cytotoxicity against human MCF7 cells assessed as growth inhibition measured after 72 hrs by MTT assay. In kind it is functional. To be noted: MCF7, 72 h. The gist of the method:
as §1

Experiment [18] deals with A2780. Description: Cytotoxicity against human A2780 cells assessed as growth inhibition measured after 72 hrs by MTT assay. In kind it is functional. To be noted: A2780, 72 h. An outline of the steps:
as §1

Experiment [19] deals with HT-29. Description: Cytotoxicity against human HT-29 cells assessed as growth inhibition measured after 72 hrs by MTT assay. Format: functional. Conditions: HT-29, 72 h. An outline of the steps: as §1
Experiment [20] has as its system SW480. Description: Cytotoxicity against human SW480 cells assessed as growth inhibition measured after 72 hrs by MTT assay. In kind it is functional. Conditions: SW480, 72 h. The gist of the method:
as §1

The nature of experiment [21]: Cytotoxicity against mouse SMA cells assessed as growth inhibition measured after 72 hrs by MTT assay.
A short description of experiment [22]: Cytotoxicity against mouse SMA cells assessed as growth inhibition at 100 uM measured after 72 hrs by MTT assay. To be noted: read-out: GI.
The subject of the next experiment is SJ-G2. The experiment in a line: Cytotoxicity against human SJ-G2 cells assessed as growth inhibition at 25 uM measured after 72 hrs by MTT assay. Format: functional, cell-based. An outline of the steps: (§2)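 Log-phase cells were plated in duplicate at 2500–4000 cells/well in DMEM with 10% FBS, glutamine and antibiotics, at 37 °C under 5% CO2. Drug was added 24 h after plating from a 40 mM DMSO stock, to a final 25 μM. After 72 h exposure, MTT was read at 540 nm and % growth inhibition was calculated, with 100% meaning total growth inhibition.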

A short description of experiment [23]: Cytotoxicity against human MIA cells assessed as growth inhibition at 25 uM measured after 72 hrs by MTT assay. In kind it is functional. Conditions: read-out: GI. The gist of the method: as §2
Another experiment relates to BE(2)-C. The experiment in a line: Cytotoxicity against human BE(2)-C cells assessed as growth inhibition at 25 uM measured after 72 hrs by MTT assay. In kind it is functional. The gist of the method:
as §2

The subject of experiment [24] is A-431. Description: Cytotoxicity against human A431 cells assessed as growth inhibition at 25 uM measured after 72 hrs by MTT assay. In kind it is functional, cell-based. An outline of the steps: as §2
The test system of experiment [25] is DU-145. Description: Cytotoxicity against human DU145 cells assessed as growth inhibition at 25 uM measured after 72 hrs by MTT assay. In kind it is functional, cell-based. An outline of the steps:
as §2

Experiment [26] has as its system A2780. The experiment in a line: Cytotoxicity against human A2780 cells assessed as growth inhibition at 25 uM measured after 72 hrs by MTT assay. In kind it is functional. The gist of the method: as §2
A further experiment concerns NCI-H460. Description: Cytotoxicity against human H460 cells assessed as growth inhibition at 25 uM measured after 72 hrs by MTT assay. In kind it is functional, cell-based. An outline of the steps:
as §2

Experiment [27] concerns SW480. Description: Cytotoxicity against human SW480 cells assessed as growth inhibition at 25 uM measured after 72 hrs by MTT assay. Format: functional. The gist of the method:
as §2

Experiment [28] relates to MCF7. Description: Cytotoxicity against human MCF7 cells assessed as growth inhibition at 25 uM measured after 72 hrs by MTT assay. In kind it is functional. Conditions: MCF7, 72 h, read-out: GI. An outline of the steps: as §2
In experiment [29] the test system is HT-29. The experiment in a line: Cytotoxicity against human HT-29 cells assessed as growth inhibition at 25 uM measured after 72 hrs by MTT assay. Format: functional, cell-based. An outline of the steps:
as §2

The next experiment has as its system SMA. Description: Cytotoxicity against mouse SMA cells assessed as growth inhibition at 25 uM measured after 72 hrs by MTT assay.

The source made the active and inactive calls. The rule behind the calls is not given here.

For `N#C/C(=C\c1ccc(Cl)cc1)C(=O)c1ccc[nH]1`, the inhibition of growth at 100 µM (in [1]; in experiment [2]; with DU-145 [3]; in experiment [4]; in the experiment on A-431 [5]; in the experiment on A2780 [6]) was 31% each time. The inhibition of growth at 100 µM (in experiment [7]; in the experiment on SW480 [8]; in the experiment on MCF7 [9]; in the experiment with HT-29 [10]; in experiment [22]) was 31% in each case. The GI50 (usually the concentration that inhibits growth by half) was 37 µM in experiment [11]; 48 µM in experiment [12]; 61 µM with DU-145 [13]; 34 µM in experiment [14]; 43 µM in experiment [15]; 52 µM with A-431 [16]. Also, the GI50 with MCF7 [17] worked out at 27 µM; in the experiment on A2780 [18], 35 µM; in the experiment with HT-29 [19], 36 µM; with SW480 [20] it was 34 µM; in [21], 38 µM.
Regarding `COc1ccc(CNC(=O)/C(C#N)=C/c2cc3ccccc3o2)cc1`, the “growth inhibition (GI)” value in the experiment with SJ-G2, in the experiment with BE(2)-C, in the experiment with A-431 [24], in the experiment with DU-145 [25], in the experiment with A2780 [26] and in the experiment on NCI-H460 was “inactive” in each case. Further, the “growth inhibition (GI)” value with SW480 [27], with HT-29 [29] and in the experiment with SMA was “inactive” throughout. For the same molecule, the inhibition of growth at 25 µM in [23] is 34%; in the experiment with MCF7 [28], 40%.
